Compound activity: PubChem, several laboratories
Sampled rows, rich in hits. Any-hit rate of the full collection: about 3.8%.
HSP90 inh = HSP90 inhibitors, primary screen, cell lysate, luminescence; Heat shock protein HSP 90 (rabbit reticulocyte lysate; luciferase refolding); Rabbit reticulocyte lysate, luciferase refolding luminescence, 3 h; inhibition, % at 5.6 µM; 0.91% of 290,000 active; AID 1789, 2009;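 active = inhibition above the screen-wide mean plus 3 SD, computed separately per campaign, cut at about 16% in these data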;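 also: 0% = DMSO wells and 100% = 60 µM geldanamycin wells; inhibitors lower the luminescence because luciferase stays unfolded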
HSF-1 act = HSF-1 activators, primary screen, NIH3T3-HGL cells, MG132 stress, luminescence, single point; 1.7% of 300,000 active; AID 504408, 2011; NIH3T3-HGL HSF-1 luciferase reporter, 8 h; 100% = twice DMSO control signal; activation, % at 9 µM;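 active = mean replicate activation of at least 50% with a set share of replicates each reaching 50%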;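 also: 0% = median of the neutral control wells and 100% = twice that signal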
HCV NS3 hel inh = inhibitors of HCV NS3 helicase, primary screen, biochemical, Cy5 molecular beacon fluorescence; 0.56% of 290,000 active; inhibition, % at 10.9 µM; NS3 helicase DNA unwinding;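 active = inhibition above the mean of all tested compounds plus 3 SD, set per campaign, cut at about 35% in these data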;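 also: 0% = DMSO wells and 100% = thioflavine S control wells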
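System: NS3 helicase fragment of HCV / Schedule: 1 h at 25 °C / Control set: DMSO alone as 0% and 110 µM thioflavine S as 100% / Reagent: Cy5/quencher beacon DNA duplex and ATP to start / Technique: Cy5 fluorescence / Replication: singlicate / Evaluation: % inhibition of end-to-start signal ratio versus controls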
HSF1 inhib = HSF1 inhibitors in luciferase reporter cells, primary screen, cell-based, NIH3T3, luminescence | NIH3T3-HGL HSE-luciferase, MG132-induced, luminescence 8 h; hits give low values | activity change, negative = inhibition, % at 7.5 µM (by protocol) | 0.77% of 300,000 active;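 active = more than half of replicate wells show activity change below -50%, luminescence cut by over half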;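 also: luciferase reports HSF-1 transcriptional activity via heat shock element; 0% = median of DMSO wells and -100% = zero luminescence signal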
Hep lipid drop = inhibitors of hepatocyte lipid droplet formation, primary screen, imaging, high-throughput imaging, BODIPY stain | AID 1656, 2009 | AML12 mouse hepatocytes, oleate lipid droplets | 0.4% of 240,000 active | inhibition, % at 6.5 µM;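 active = lipid droplet intensity inhibited by at least 50%, with more than 500 cells counted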
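Assay system: AML12 mouse liver cells | Compound dosing: One dose, 6.5 µM compound | Read-out basis: Droplet intensity reduction, % inhibition | Measured by: Fluorescence imaging, 20x objective, two fields per well | Schedule: Overnight treatment with compound plus oleate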
Numbers without * were called inactive; · = no result shown.

SMILES	HSP90 inh	HSF-1 act	HCV NS3 hel inh	HSF1 inhib	Hep lipid drop
Cc1ccc(-c2nn(C)c(=O)c3ccccc23)cc1S(=O)(=O)NCCN(C)C	3	-67	-9	-61*	2
CC1CC(C)CN(C(=O)C2CCN(S(=O)(=O)c3c(Cl)cccc3Cl)CC2)C1 (stereo not drawn)	2	9	-14	-1	-28
CC(C)(C)c1ccc(CSc2nnc(-c3ccccn3)n2Cc2ccco2)cc1	2	38	-1	13	-14
Cc1ccccc1CN1C(=O)c2ccccc2Sc2ccc(C(=O)NCCN3CCOCC3)cc21	4	60*	-73	27	-24
S=C(N/N=C/c1cccs1)NC1CC2CCC1C2 (stereo not drawn)	-3	64*	-10	30	3
CN1CCSc2ccc(C(=O)Nc3cc(F)ccc3F)cc21	-1	76*	-16	53	-14
O=[N+]([O-])c1ccc(-c2ccc(/C=N/O)o2)cc1	2	23	2	13	-1
CCCCn1c(N)c(N(CC(C)C)C(=O)c2c(CC)noc2C)c(=O)[nH]c1=O	·	-2	·	-6	·
N#CC1=C(N)Oc2n[nH]c(-c3cccs3)c2C1c1ccccc1C(=O)O (stereo not drawn)	7	4	23	-7	-1
Cc1ccccc1Nc1nc(N)nc(COC(=O)c2ccccc2)n1	-9	58*	-14	44	2
c1ccc(COc2ccccc2CNC2CCCC2)cc1	-1	58*	2	24	-1
Cc1ccc([N+](=O)[O-])cc1NC(=O)Nc1onc(C)c1C	0	-3	0	-10	7
Nc1ccc2c(c1)C(=O)C(=O)c1ccccc1-2	16*	-95	9	-95*	-8
Nc1ccc2nc(N3CCOCC3)sc2c1	1	2	-6	-2	-2
Cc1onc(-c2c(Cl)cccc2Cl)c1C(O)c1ccccc1 (stereo not drawn)	-1	18	2	-2	·
Brc1ccc2ncnc(NCc3ccco3)c2c1	4	-19	3	-26	·
Clc1ccc(-c2csc(NNC3=NCCCCC3)n2)cc1	1	-8	-12	-3	·
O=C(c1cc([N+](=O)[O-])cc([N+](=O)[O-])c1)N1CCN(C(=O)c2ccco2)CC1	9	50	3	19	-2
CCC(=O)N1C(C(=O)O)CSC1c1ccc(OC)cc1 (stereo not drawn)	-1	-10	2	-5	·
CCCCNC(=O)NNC(=O)c1cc(C)on1	-2	2	-3	-5	20
O=C(CC(=O)c1ccccc1O)c1cccc(F)c1	6	39	-3	18	·
Cc1scc(C(=O)N/N=C/c2ccco2)c1C	1	-4	1	3	9
COc1cc(C(=O)N2CCN(C(=O)CC(C)C)CC2)cc(OC)c1OC	0	-78	-10	-73*	-2
O=C(NNC(=O)c1cc(-c2ccc(Cl)c(Cl)c2)nc2ccccc12)Nc1ccccc1	3	56*	-7	43	·
Cc1cc(C)c2c(n1)SCC(=O)N2CC(=O)Nc1ccc(Br)c(C)c1	2	-4	-1	-5	-3
O=C(C#Cc1cccc([N+](=O)[O-])c1)c1ccccc1	-2	97*	-9	61	1
c1ccc(-n2ncc3c(NCCCN4CCOCC4)ncnc32)cc1	3	39	0	13	·
CCOC(=O)C1=C(c2ccccc2)NC(N)=NC1c1ccc(OCc2ccc(Cl)cc2)c(OC)c1 (stereo not drawn)	8	71*	-49	38	-15
O=C(c1ccco1)c1nnn(Cc2ccccc2)c1-c1ccccc1	0	64*	1	39	11
CCOC(=O)c1cnc2ccc(C)cc2c1Sc1ccc(F)cc1	-1	60*	-5	38	·
